# In PMC4739608 (The Journal of Cell Biology, 2016):
# Experiments:
# HFF cells [1] = assay: Immunofluorescence of IACs in HFF cells; assay type: cell-based, human; settings: HFFs prespread on FN, 3 µM FAK [i] or 10 µM PF228, 1 h
# In short: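 Cells were grown on FN-coated (10 µg/ml) coverslips or glass-bottom dishes. HFFs were spread on FN for 1 h before inhibitor or DMSO was added. Cells were fixed in 4% paraformaldehyde for 7 min, then permeabilized with 0.5% Triton X-100 for 10 min. Primary antibodies were applied for 1 h and secondaries for 30 min, in 2% BSA at RT. Stained areas >10 pixels were normalized to total cell area, with count and size per cell.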
# NIH3T3 cells = assay: Immunofluorescence of IACs in NIH3T3 cells; assay type: cell-based, mouse; settings: NIH3T3 on FN, 3 µM FAK [i] or 10 µM PF228, 1 h
# [2] = system: consensus adhesome proteins; settings: three other studies; ref Horton et al., 2015b; cited from earlier work
# HFF cells [3] = assay: Crystal violet proliferation assay; assay type: cell-based, human; settings: up to 4 d, total cell number by crystal violet
smiles,measurement,setting,value
CS(=O)(=O)c1cccc(CNc2nc(Nc3ccc4c(c3)CCC(=O)N4)ncc2C(F)(F)F)c1 [PF228],FAK^Y397 levels by immunofluorescence,HFF cells [1],significantly reduced
same,"area and numbers of vinculin- or paxillin-containing IACs, and the actin cytoskeleton",HFF cells [1],unaffected
same,FAK^Y397 levels by immunofluorescence,NIH3T3 cells,reduction of FAK^Y397 levels
same,vinculin- or paxillin-containing IACs,NIH3T3 cells,did not affect
Cc1ccc2c(c1)C(=O)C1(O)CCN(c3ccccc3)C1=N2 (stereo not drawn) [blebbistatin],"consensus adhesome proteins, mean fold decrease upon blebbistatin treatment",[2],2.1 fold
"CN1CCN(CCOc2cc(OC3CCOCC3)c3c(Nc4c(Cl)ccc5c4OCO5)ncnc3c2)CC1 [Src [i], N-(5-chloro-1,3-benzodioxol-4-yl)-7-[2-(4-methylpiperazin-1-yl)ethoxy]-5-(tetrahydro-2H-pyran-4-yloxy)quinazolin-4-amine]",inhibition of proliferation relative to DMSO,HFF cells [3],30%
